Measurements from ChEMBL document CHEMBL3352644, “Selenadiazole derivatives as potent thioredoxin reductase inhibitors that enhance the radiosensitivity of cancer cells” (Eur J Med Chem, 2014).
Converted amounts (≈) assume the structure as drawn. The source made the active and inactive calls. The calls are words filed in the database; no cut-off is given here.

Columns and labels:
[1] = system: A-375; test: Induction of apoptosis in human A375 cells assessed as accumulation at subG1 phase at 4 ug/mL incubated for 18 hrs by propidium iodide staining based flow cytometry (reference value: 1.8%); format: functional
Outline: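 A375 cells treated at 10 or 4 µg/ml for 6 h, given 0 or 8 Gy X-ray, then 12 h more. Trypsinized, washed in PBS, fixed overnight in ice-cold 75% ethanol at −20 °C. Stained with propidium iodide, 30 min at 37 °C in the dark; DNA content and sub-G1 population read by flow cytometry.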

[2] = target: Thioredoxin reductase (Homo sapiens) (UniProt Q16881+Q9NNW7+Q86VQ6); test: Inhibition of TrxR antioxidant enzyme activity in human A375 cells at 2 ug/mL after 18 hrs by insulin reduction assay; format: cell-based; conditions: A-375
[3] = system: A-375; test: Induction of apoptosis in human A375 cells assessed as caspase 9 activation at 2 ug/mL incubated for 18 hrs by fluorometric assay; format: functional, cell-based
Outline: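 Cells seeded at 1 × 10⁶ per 10 cm dish and treated with 2 µg/ml alone or with 8 Gy X-ray for 18 h total. RIPA lysates clarified by spinning at 12,000 rpm for 5 min; 80 µg protein given Ac-DEVD-AMC (caspase-3), Ac-IETD-AMC (caspase-8) or Ac-LEHD-AMC (caspase-9). Incubated 2 h at 37 °C in the dark; fluorescence at 380/440 nm.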

[4] = system: A-375; test: Induction of apoptosis in human A375 cells assessed as caspase PARP cleavage at 2 ug/mL incubated for 18 hrs by Western blotting method; format: functional, cell-based
Outline: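 A375 cells treated with 2 µg/ml alone or with 8 Gy X-ray (6 h pretreatment, then 12 h; 18 h total). RIPA lysates (50 µg protein) run on SDS-PAGE and immunoblotted for caspases and PARP cleavage. Reprobed for β-actin as loading control.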

[5] = system: A-375; test: Cytotoxicity against human A375 cells incubated for 6 hrs followed by irradiation with 8 Gy X-ray at 37 degC for 12 hrs by MTT assay; format: functional, cell-based; conditions: A-375, light or radiation study
Outline: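 A375 cells (DMEM, 10% FBS, 37 °C, 5% CO2) seeded at 4 × 10⁴ cells/well and grown to 70–80% confluence. Treated with 0, 1, 2, 4, 8, 16 or 32 µg/ml for 6 h, then given 0 or 8 Gy X-ray (linear accelerator, 1.5 Gy/min), then 12 h more at 37 °C. MTT 4 h, formazan dissolved in DMSO, read at 570 nm; % of control; three repeats.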

[6] = system: A-375; test: Induction of cell morphological changes in human A375 cells incubated for 6 hrs followed by irradiation with 8 Gy X-ray at 37 degC for 12 hrs by microscopy; format: functional, cell-based
[7] = system: A-375; test: Induction of cell morphological changes in human A375 cells pre-treated with 20 uM p38 inhibitor […] for 1 hr followed by 8 ug/mL compound exposure for 18 hrs; format: functional, cell-based
[8] = target: MAP kinase p38 (Homo sapiens) (UniProt O15264+Q15759+Q16539+P53778); test: Induction of p38 phosphorylation in human A375 cells at 4 ug/mL incubated for 18 hrs by Western blotting method; format: cell-based; conditions: A-375
Outline: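 A375 cells given […] for 6 h, then 0 or 8 Gy X-ray at 1.5 Gy/min and 12 h further culture. Lysis in ice-cold RIPA, pH 7.4, with protease and phosphatase inhibitors; protein by BCA. […] protein per lane on SDS-PAGE, transferred to nitrocellulose. Blocked in 5% milk/TBST. Primary 1:1000, 10 h, 4 °C; HRP secondary 1:2000, 1.5 h.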

In the case of `COc1cc(-c2nc3cc(-c4ccc5n[se]nc5c4)ccc3[nH]2)cc(OC)c1OC`, the Activity [1] is reported as 36.2%, the inhibition [2] is reported as “Active” and the Activity [3] is reported as “Active”. For the same compound, the Activity [4] was “Active”, the IC50 [5] was 2.2 µg/mL (≈ 4.73 µM) and the Activity [6] was “Active”. For the same compound, the Activity [7] was “inactive” and the Activity [8] was “Active”.
